Data published in article PMC5030192 (International journal of pharmaceutics, 2016).
Converted amounts (≈) assume the structure as drawn. One block for each compound: values may come before it. Square brackets hold non-standard residues; d marks the D form. Peptide text beside a SMILES is read from it. Sar = CNCC(=O)O

Experiments:
PepT1 = assay: [3H]-GlySar uptake, interaction with peptide transporter; type: cell-based
How it was run: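 Monolayers grown to 80–90% confluency (6–7 days after seeding 3 × 10⁶ cells) were washed thrice in DPBS pH 7.4 at 37°C. They were then incubated 30 min at 37°C with [3H]-GlySar in DPBS plus test compound (25µM) or cold GlySar (10mM). Ice-cold stop wash, lysis in 0.1% Triton-X/0.3% NaOH overnight, scintillation counting; uptake normalised to protein. n=4, mean ± S.D., Student t-test.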

MRP2 = MRP2 (Homo sapiens, UniProt Q92887); assay: [3H]-LPV cellular uptake in MDCK-MRP2 cells; type: cell-based
PHT1 = assay: [3H]-His uptake, interaction with peptide/histidine transporter; type: cell-based; settings: 25µM; MDCK-MDR1, MDCK-MRP2, Caco-2
[1] = ref Patel, 2014, cited from earlier work
P-gp = P-gp (Homo sapiens, UniProt P08183); assay: [3H]-LPV cellular uptake in MDCK-MDR1 cells; type: cell-based
MDCKII-WT cells = assay: MTS based cytotoxicity assay
[2] = Solubility studies in distilled deionized water; type: physicochemical; settings: thermodynamic from solid

Sequence of MRP2 (Q92887 whole entry): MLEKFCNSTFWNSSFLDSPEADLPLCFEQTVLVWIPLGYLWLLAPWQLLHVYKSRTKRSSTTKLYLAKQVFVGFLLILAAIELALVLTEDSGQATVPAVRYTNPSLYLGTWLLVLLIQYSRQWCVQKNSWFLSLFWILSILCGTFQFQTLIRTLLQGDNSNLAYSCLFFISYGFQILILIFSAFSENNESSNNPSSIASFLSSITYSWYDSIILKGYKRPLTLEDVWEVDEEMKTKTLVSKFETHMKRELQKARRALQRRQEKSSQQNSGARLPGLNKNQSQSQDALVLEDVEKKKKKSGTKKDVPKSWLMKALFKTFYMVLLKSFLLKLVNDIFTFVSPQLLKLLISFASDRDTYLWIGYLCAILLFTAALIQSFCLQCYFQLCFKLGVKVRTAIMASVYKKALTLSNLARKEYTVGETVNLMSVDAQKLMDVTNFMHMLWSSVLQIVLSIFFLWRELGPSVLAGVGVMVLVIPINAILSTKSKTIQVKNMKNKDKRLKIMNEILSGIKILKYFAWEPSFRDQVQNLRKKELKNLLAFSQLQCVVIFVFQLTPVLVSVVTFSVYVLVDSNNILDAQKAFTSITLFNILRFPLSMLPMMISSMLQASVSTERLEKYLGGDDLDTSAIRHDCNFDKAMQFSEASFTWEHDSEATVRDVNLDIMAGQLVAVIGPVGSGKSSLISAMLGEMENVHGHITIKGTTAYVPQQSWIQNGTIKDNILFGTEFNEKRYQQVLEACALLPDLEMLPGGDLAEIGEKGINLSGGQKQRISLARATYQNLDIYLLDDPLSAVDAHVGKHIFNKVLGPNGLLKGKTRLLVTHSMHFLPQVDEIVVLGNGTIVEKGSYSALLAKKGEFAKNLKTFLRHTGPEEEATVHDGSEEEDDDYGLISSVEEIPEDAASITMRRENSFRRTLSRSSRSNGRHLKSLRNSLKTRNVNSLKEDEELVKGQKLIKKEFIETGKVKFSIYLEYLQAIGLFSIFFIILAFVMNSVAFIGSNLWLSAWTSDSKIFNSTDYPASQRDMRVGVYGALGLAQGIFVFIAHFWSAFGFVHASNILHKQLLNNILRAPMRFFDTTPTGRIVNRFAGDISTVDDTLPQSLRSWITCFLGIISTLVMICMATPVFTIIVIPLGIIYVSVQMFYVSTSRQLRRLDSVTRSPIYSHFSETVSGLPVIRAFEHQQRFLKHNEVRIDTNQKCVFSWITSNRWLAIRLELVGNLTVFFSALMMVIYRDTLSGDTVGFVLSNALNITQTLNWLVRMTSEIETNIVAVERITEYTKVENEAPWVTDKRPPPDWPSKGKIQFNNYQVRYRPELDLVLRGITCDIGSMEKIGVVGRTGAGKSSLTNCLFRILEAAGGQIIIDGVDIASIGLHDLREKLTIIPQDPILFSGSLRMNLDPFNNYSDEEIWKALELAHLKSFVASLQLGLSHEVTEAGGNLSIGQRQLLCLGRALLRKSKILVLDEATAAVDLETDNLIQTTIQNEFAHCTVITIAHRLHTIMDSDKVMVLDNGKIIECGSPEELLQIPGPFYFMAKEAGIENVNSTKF
Sequence of P-gp (P08183 whole entry): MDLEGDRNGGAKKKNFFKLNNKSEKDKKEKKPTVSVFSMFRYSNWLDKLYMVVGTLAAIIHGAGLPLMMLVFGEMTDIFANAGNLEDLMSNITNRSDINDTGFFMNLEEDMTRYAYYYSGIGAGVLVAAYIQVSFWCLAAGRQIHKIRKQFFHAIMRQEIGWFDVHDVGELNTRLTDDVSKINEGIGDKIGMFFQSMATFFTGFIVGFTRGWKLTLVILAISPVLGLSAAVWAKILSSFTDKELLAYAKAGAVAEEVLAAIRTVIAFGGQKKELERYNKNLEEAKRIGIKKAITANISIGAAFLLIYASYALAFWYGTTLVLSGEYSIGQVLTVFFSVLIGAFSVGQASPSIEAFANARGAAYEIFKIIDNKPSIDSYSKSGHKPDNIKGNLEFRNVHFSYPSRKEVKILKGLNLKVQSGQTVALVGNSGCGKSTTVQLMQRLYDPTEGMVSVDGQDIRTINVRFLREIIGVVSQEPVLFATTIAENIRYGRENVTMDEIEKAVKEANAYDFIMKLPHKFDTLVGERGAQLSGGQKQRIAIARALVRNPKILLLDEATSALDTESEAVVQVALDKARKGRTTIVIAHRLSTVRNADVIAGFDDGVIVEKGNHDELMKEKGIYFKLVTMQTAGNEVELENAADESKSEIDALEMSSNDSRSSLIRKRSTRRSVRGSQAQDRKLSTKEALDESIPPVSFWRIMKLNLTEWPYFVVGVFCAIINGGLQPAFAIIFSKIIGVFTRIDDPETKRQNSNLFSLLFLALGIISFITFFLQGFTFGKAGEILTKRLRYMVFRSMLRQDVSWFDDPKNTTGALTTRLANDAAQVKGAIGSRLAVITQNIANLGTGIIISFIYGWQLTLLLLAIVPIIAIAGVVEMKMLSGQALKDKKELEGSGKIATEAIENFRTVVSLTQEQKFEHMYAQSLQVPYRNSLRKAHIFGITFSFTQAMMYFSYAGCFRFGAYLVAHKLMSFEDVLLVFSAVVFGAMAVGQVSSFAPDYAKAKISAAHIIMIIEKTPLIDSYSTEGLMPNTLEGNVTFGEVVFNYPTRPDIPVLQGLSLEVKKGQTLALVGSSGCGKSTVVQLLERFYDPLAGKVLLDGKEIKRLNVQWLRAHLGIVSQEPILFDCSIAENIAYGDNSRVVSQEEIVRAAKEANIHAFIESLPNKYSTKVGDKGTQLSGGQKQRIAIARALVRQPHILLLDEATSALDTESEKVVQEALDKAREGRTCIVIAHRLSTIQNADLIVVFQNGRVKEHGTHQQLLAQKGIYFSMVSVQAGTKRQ

SMILES: CN(CC(=O)O)C(=O)CN [GlySar, Glycylsarcosine] (H-Gly-[Sar]-OH)
reduction in [3H]-GlySar uptake (PepT1; all cell lines (MDCK-MDR1, MDCK-MRP2, Caco-2), prodrug 25µM, cold GlySar 10mM): 75%

[3H]-LPV uptake with increasing concentrations of unlabelled compound (MRP2): dramatically elevated | [3H]-LPV uptake with increasing concentrations of unlabelled compound (P-gp): dramatically elevated | solubility at 24 h [2]: 49 ± 3 µg/mL (≈ 77.9 µM)
SMILES: Cc1cccc(C)c1OCC(=O)N[C@@H](Cc1ccccc1)[C@@H](O)C[C@H](Cc1ccccc1)NC(=O)[C@H](C(C)C)N1CCCNC1=O [LPV, Lopinavir]
variation in [3H]-L-His uptake in presence of compound (PHT1): no such variation | variation in [3H]-GlySar uptake in presence of compound (PepT1; 25µM, MDCK-MDR1, MDCK-MRP2, Caco-2): no such variation | mean residential time (MRT) ([1]; LPV itself dosed orally, rats): 3.13 h | mean residential time (MRT) of regenerated LPV ([1]; regenerated after oral Val-Ile-LPV, rats): 10.1 h | Area under the curve (AUC) of administered compound ([1]; single oral dose, Sprague Dawley rats): 177 ± 5 µmol·min/L | reduction in number of viable cells (MDCKII-WT cells; 100 µM, 4h incubation, MDCK-WT cells): Approximately 13% | reduction in number of viable cells / cell viability (MDCKII-WT cells; 200 µM, 4h incubation, MDCK-WT cells): ~36% | Cytotoxicity (MDCKII-WT cells; 5–50 µM, 4h incubation, MDCK-WT cells): no cytotoxic effects

SMILES: CC(C)(C)CC(C)(C)c1ccc(OCCO)cc1 [Triton-X]
decrease in absorbance compared to negative control (MDCKII-WT cells; 0.1% Triton-X, positive control): about 70%
